# High-throughput results deposited in PubChem by Johns Hopkins Ion Channel Center.
# KCNQ1 block: blocks the human KCNQ1 potassium channel | P51787 | AID 2642 | CHO-K1 KCNQ1, FluxOR thallium flux fluorescence; hits give high values | 310,000 tested, 1.3% active | B-score at 10 µM;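 active means compounds whose thallium flux B-score, printed positive for inhibition, exceeds three library SD while starting fluorescence stays within three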;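 further: channel opened by potassium depolarization with thallium stimulus after 20 min compound exposure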
# hERG rescue: hERG (human) protection from proarrhythmic block; Q12809; CHO-hERG, FluxOR thallium flux, dofetilide IC70 present; activation (rescue from dofetilide block), less the hit threshold, % at 10 µM; 310,000 tested, 0.51% active; AID 1511;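 active means activation above the mean of controls blocked by dofetilide plus 5 SD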;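 further: thallium influx through hERG after potassium depolarization seen as dye fluorescence rise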
# KCNQ1 pot: potentiators or activators of human KCNQ1 potassium channel | 310,000 tested, 0.35% active | B-score at 10 µM | P51787 | CHO-K1 KCNQ1, thallium flux FluxOR fluorescence; hits give high values;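 active means fluorescence ratio B-score, a plate-corrected score, at least three library SD, with initial intensity B-score within 5 SD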
#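 Schedule – 37 °C overnight plating, 90-min dark dye load, 20-min compound pretreatment · System – stable KCNQ1 CHO-K1 line · Probe or stimulus – thallium- and potassium-containing depolarizing buffer · Measured by – kinetic FluxOR fluorescence, 10 s baseline plus 110 s post-stimulus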
# KCNK3 inh: human KCNK3 channel inhibition, primary screen; O14649; CHO-KCNK3 thallium flux, FluxOR fluorescence; hits give low values; B-score at 10 µM; 340,000 tested, 0.84% active; AID 602410;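 active means B-score under library mean minus 4 SD, starting fluorescence ratio at most library mean plus 5 SD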;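 further: more negative B-score means stronger inhibition of thallium flux through KCNK3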
# Target sequence (O14649 whole entry, looked up): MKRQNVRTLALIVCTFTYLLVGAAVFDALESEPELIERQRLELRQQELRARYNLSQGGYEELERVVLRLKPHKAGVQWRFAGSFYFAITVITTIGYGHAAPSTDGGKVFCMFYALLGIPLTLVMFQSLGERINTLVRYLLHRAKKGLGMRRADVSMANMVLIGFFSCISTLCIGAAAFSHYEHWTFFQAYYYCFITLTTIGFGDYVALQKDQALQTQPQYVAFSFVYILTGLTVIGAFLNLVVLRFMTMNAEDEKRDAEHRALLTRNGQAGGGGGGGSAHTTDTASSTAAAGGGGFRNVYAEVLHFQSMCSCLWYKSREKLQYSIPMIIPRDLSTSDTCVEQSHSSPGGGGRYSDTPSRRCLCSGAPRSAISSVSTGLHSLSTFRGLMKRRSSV
# KCNK9 inh: inhibitors of human KCNK9 two-pore domain potassium channel | Q9NPC2 | HEK293 KCNK9, FluxOR thallium flux fluorescence; hits give low values | B-score at 10 µM | 310,000 tested, 1.2% active | AID 488922;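 active means ratio B-score over 3 SD below the library mean, with starting fluorescence within 5 SD of its mean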;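 further: negative B-score means less thallium flux so channel inhibition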
# Kir21 block: inhibitors of mouse Kir2.1 inward-rectifier potassium channel. P35561. HEK293-Kir2.1, FluxOR thallium flux fluorescence; hits give low values. B-score at 10 µM. 310,000 tested, 0.85% active. AID 1672;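 active means fluorescence ratio B-score at or below minus 3 SD of library scores, with starting-brightness B-score within 2 SD, cut at about -4.2 in these data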;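 further: channel flux triggered by added potassium and thallium sulfate stimulus; B-score of peak minus minimum fluorescence over baseline after thallium stimulus; more negative B-score means stronger Kir2.1 block with less thallium influx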
# KCNK9 block conf: human KCNK9 inhibitor confirmation; shares compounds with KCNK9 inh; HEK293 KCNK9 cells, FluxOR thallium flux fluorescence; inhibition, % at 10 µM; 4,900 tested, 43% active;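 active means thallium signal inhibited by more than 5 SD of the compound-free buffer control wells, on both duplicate plates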;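 further: 0% = assay buffer control wells without compound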
# Kir21 sel: tests whether KCNK9 modulators also affect mouse Kir2.1; 4,900 tested, 4% active; AID 492993; Kir2.1 cells, FluxOR thallium flux fluorescence; shares compounds with KCNK9 inh; inhibition, % at 10 µM;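 active means thallium signal drop more than 5 SD beyond the mean of the no-compound control wells, seen in both duplicate plates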;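 further: signal is fluorescence rise after thallium addition divided by baseline fluorescence; plate controls were assay buffer only for no effect and full block by chlorpromazine control for full effect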
# KCNK9 uninduced: non-induced cell nonspecific activity of KCNK9 modulators. inhibition, % at 10 µM. 4,900 tested, 40% active. AID 492997. non-induced KCNK9-HEK293, FluxOR thallium flux. shares compounds with KCNK9 inh;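 active means thallium signal drop beyond 5 SD of the untreated control mean, on both duplicate plates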;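 further: plate controls were buffer only IC0 wells for no effect and SID17386958 at its maximal inhibitory level for full effect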
# * hit, by the source's call; i = inactive; x = no result shown. In the library only some 3.7% were active in any assay of this set; here they are far more common.
SMILES,KCNQ1 block,hERG rescue,KCNQ1 pot,KCNK3 inh,KCNK9 inh,Kir21 block,KCNK9 block conf,Kir21 sel,KCNK9 uninduced
O=[N+]([O-])c1ccccc1/C=C/CN1CCN(Cc2ccc3c(c2)OCO3)CC1,i,-7.5,i,i,i,1.59,i,i,i
CN(C)N=Nc1nc2c(c(=O)n(C)c(=O)n2C)n1CC1CO1 (stereo not drawn),i,-7.1,i,i,i,1.05,x,x,x
Cc1ccccc1N=C(NOCc1ccc(Cl)cc1Cl)c1nonc1N,i,-11.4,i,i,-16.1*,1.47,81.5%*,i,46.0%*
Cc1ccc(CSc2nc3ccsc3c(=O)n2Cc2ccccn2)cc1,i,-8.3,i,i,-14*,0.39,79.0%*,i,44.0%*
CNc1nnc(SCC(=O)c2cc(C)n(C3CC3)c2C)s1,x,x,x,i,x,x,x,x,x
CCN(CC1CCCO1)C(=O)c1cc(COc2ccccc2SC)on1 (stereo not drawn),i,-4.9,i,i,i,0.01,x,x,x
Cc1ccc(-c2nnc(SCC(=O)Nc3ccccc3N3CCOCC3)o2)cc1,i,-15.5,i,i,i,0.16,x,x,x
CC(C)CCNC(=O)c1onc(CSc2ccc(F)cc2)c1C(=O)NCCC(C)C,7*,-2.5,i,i,i,-0.69,i,i,i
CCOC(=O)C(CC)/C(C)=N/NC(=O)c1ccc([N+](=O)[O-])cc1 (stereo not drawn),i,-5.8,i,i,i,-1.32,x,x,x
COc1cccc(-n2cc(CN(C)Cc3nc(Cc4ccccc4)no3)cn2)c1,i,-8.6,i,i,i,0.66,i,i,i
Cc1noc(C)c1COc1ccc(C(=O)NNC(=O)c2ccccc2O)cc1,i,-9.8,i,i,i,-0.64,x,x,x
Cc1cccc(NC(=O)C(CCC(N)=O)NC(=O)OCc2ccccc2)c1 (stereo not drawn),i,-4.9,i,i,i,0.54,x,x,x
CCC(C)(C)c1ccc(OCCCC[n+]2cccc(C)c2C)c(C(C)(C)CC)c1,i,-29.1,i,i,-11.6*,-9.53*,56.5%*,46.0%*,i
Cn1c(SC/C=C/c2ccccc2)nnc1-c1cccs1,i,-15.9,i,i,i,-1.19,x,x,x
COc1ccc2c(C(=O)NCc3ccc4c(c3)OCO4)c(-c3ccc(S(C)(=O)=O)cc3)sc2c1,x,x,x,i,x,x,x,x,x
COc1cccc(-c2cc(C(=O)NCC3CCCO3)c3ccccc3n2)c1 (stereo not drawn),i,-12.7,i,i,i,-0.88,x,x,x
Cc1cccc(NC(=O)NNC(=O)c2ccccn2)c1,x,x,x,i,x,x,x,x,x
CC(=O)Oc1ccc(-c2cccc(C(=O)OCC(=O)Nc3ccccc3Oc3ccccc3)c2)cc1,i,-14.4,i,i,i,0.15,x,x,x
COc1ccc(C(C(=O)NC2CCCC2)N(CCCO)C(=O)c2snc(C(N)=O)c2N)cc1 (stereo not drawn),i,-6.8,i,i,i,1.72,x,x,x
Oc1c(Br)cc(Br)cc1/C=N/c1nccs1,x,x,x,i,x,x,x,x,x
CC(C)(C)c1cc(-c2ccco2)c(C#N)c(SCC#N)n1,i,-3.5,i,i,-9.65*,-1.64,i,i,31.0%*
O=C1CSC(c2ccc3c(c2)OCO3)N1c1ccc(Oc2ccccc2)cc1 (stereo not drawn),i,-10.3,i,i,-13.7*,1.38,50.0%*,i,i
Cc1ccnc(NC(=S)N2CCN(c3cccc(C(F)(F)F)c3)CC2)c1,i,-15.6,i,i,i,-0.43,i,i,i
Nc1nnc(CC(=O)N/N=C/c2ccc(-c3ccc(Cl)cc3Cl)o2)s1,i,-9.1,i,i,i,1.28,x,x,x
